Sampled rows, rich in hits. Any-hit rate of the full collection: about 4.4%.
HSF1 inhib – HSF1 inhibition. actives 0.77% (n = 300,000). NIH3T3-HGL HSE-luciferase, MG132-induced, luminescence 8 h; stronger effect = lower value. AID 2098. activity change, negative = inhibition, % at 7.5 µM (by protocol);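 active = more than half of replicate wells show activity change below -50%, luminescence cut by over half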;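 also: luciferase reports HSF-1 transcriptional activity via heat shock element; 0% = median of DMSO wells and -100% = zero luminescence signal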
HSF1 activator – increases HSF-1 driven luciferase reporter signal; NIH3T3-HGL HSF-1 luciferase reporter, MG132, 8 h; 100% = twice DMSO control signal; activation, % at 9 µM; actives 1.7% (n = 300,000); AID 504408;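 active = mean replicate activation of at least 50% with a set share of replicates each reaching 50%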;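 also: 0% = median of the neutral control wells and 100% = twice that signal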
HIF act – HIF pathway transcriptional activation. activation, % at 7.5 µM (by protocol). U2OS HRE-luciferase reporter, luminescence; normalized: DMSO 0%, desferrioxamine 100%. actives 0.32% (n = 300,000);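 active = mean activation of at least 10% of the iron chelator positive control signal, with at least half of replicates also reaching 10%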
T cruzi inh – T. cruzi replication inhibition; T. cruzi beta-gal in NIH3T3, luminescence, 90 h; inhibition, % (concentration not given with the values); actives 1.4% (n = 300,000);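 active = mean inhibition across valid replicates above about 55%, limit read from the data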;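 also: signal also drops with host cell toxicity which is not excluded here; 0% = plate median of DMSO wells and 100% = zero luminescence signal; higher percent means less beta-gal luminescence so fewer parasites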
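assay system = mouse NIH/3T3 fibroblasts infected with β-gal-expressing T. cruzi Tulahuen C4 | input = 5,000 NIH/3T3 host cells per well | buffer or medium = DMEM plus 2% FBS | timing = 3 h host attachment, then at least 90 h co-culture | measured by = GalScreen luminescence, 60 min | evaluation = luminescence reflecting intracellular parasite burden, expressed as percent inhibition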
Calb FLC – affects C. albicans growth with fluconazole; actives 0.57% (n = 300,000); C. albicans CaCi-2 + fluconazole, Alamar Blue growth, 48 h; growth inhibition, % (concentration not given with the values);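 active = growth inhibition above about 58% in most replicates, limit read from the data, passing the limit was not always enough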;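 also: all wells also contain fluconazole at 8 µg/ml as a sub-toxic cotreatment; 0% = median of DMSO wells and 100% = median of geldanamycin control wells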
* = called active by the depositor; ? = inconclusive; / = not tested or not shown.

SMILES	HSF1 inhib	HSF1 activator	HIF act	T cruzi inh	Calb FLC
Cc1oc(-c2ccc3c(c2)OCCO3)cc1C(=O)NCC(=O)O	-33.2	-28.7	1.2	-12.8	-1.1
OCc1c(OCc2cccc(F)c2)ccc2ccccc12	35.9	62.0*	2.0	-1.9	18.5
COc1cccc(C(=O)C2CCCN(Cc3c(C)n(C)n(-c4ccccc4)c3=O)C2)c1 (stereo not drawn)	1.6	0.5	-0.1	-16.1	3.2
Cn1c(/C=C/c2cccc([N+](=O)[O-])c2)c([N+](=O)[O-])c(=O)n(C)c1=O	12.6	4.7	-0.1	-27.6	94.3*
CCNC(=O)OCC12CC3CC(CC(C3)C1)C2	-1.6	-0.7	0.8	20.3	4.1
CN(C)CCCN(C(=O)c1nc2ccccc2s1)c1nc2ccc(F)cc2s1	0.8	-5.9	0.5	66.7*	-5.0
Cc1nn(-c2ccccc2)c(Cl)c1C1C(C#N)=C(N)Oc2c1c(C)nn2-c1ccccc1 (stereo not drawn)	5.4	-0.7	0.0	13.2	2.8
COc1cccc(NC(=O)CCN2C(=O)c3ccccc3Sc3ncccc32)c1	0.4	21.1	0.3	-2.6	7.5
COc1cc2c(cc1OC)C(C)N(C(=O)c1cc3c(=O)oc4ccc(C)cc4c3s1)CC2 (stereo not drawn)	-32.0	-41.6	-0.2	6.6	-10.9
COc1ccc(C2Nc3ccccc3C(=O)N2c2ccc(C)cc2)cc1Cn1nc(C)c([N+](=O)[O-])c1C (stereo not drawn)	24.1	32.0	1.5	19.7	9.4
O=C(Nc1ccc(F)cc1)C1CC2CCC1C2 (stereo not drawn)	-1.6	-0.6	0.2	-17.8	-1.3
O=C(O)c1ccc(N=C2NC(=O)C(CO)(CO)S2)cc1	0.2	1.2	0.5	-0.5	1.6
CCCCc1ccc(-n2nnnc2SCC(=O)Nc2cc(OC)c([N+](=O)[O-])cc2C)cc1	-7.8	9.5	-0.4	-8.5	5.7
COC(=O)C(C)Sc1ncnc2c1nnn2-c1ccc(F)cc1 (stereo not drawn)	88.2	125.9*	4.6	-22.7	3.4
C[C@@H](C(=O)NCCc1ccc(F)cc1)N1C(=O)N2CCc3c([nH]c4ccccc34)[C@@]2(C)C1=O	12.3	23.1	-0.2	24.8	18.0
CCOC(=O)c1c(-c2ccccc2)oc2ccc(OCC)cc12	-10.1	12.0	-0.3	20.1	-11.6
CC(C)(C)NC(=O)c1ccc(Sc2ccccc2)c([N+](=O)[O-])c1	1.4	24.0	-0.4	19.3	0.0
COc1ccc2[nH]c3c(C)c4ccncc4c(C)c3c2c1	50.5	?	-1.9	57.6*	104.5*
COc1ccc(-n2c(-c3ccc(F)cc3)cnc2SCC(=O)NCc2ccco2)cc1	-53.5*	-62.0	0.1	31.6	0.9
CC(Nc1nc(-c2cccnc2)nc2ccccc12)c1ccc(F)cc1 (stereo not drawn)	9.7	19.8	0.2	56.0*	-3.2
COc1ccc(N2CCN(c3nc(Nc4ccc(C)c(F)c4)nc(N4CCCC4)n3)CC2)cc1	-0.4	0.2	-0.1	67.5*	-7.3
C=C1SC(=Nc2ccccc2Cl)N(C(=O)c2sc3ccccc3c2Cl)C1(C)C	5.8	56.6*	3.3	-1.1	-11.8
Cc1cc([N+](=O)[O-])ccc1NC(=O)CCC(=O)N1CCCC1	-1.3	6.8	0.1	-3.2	4.4
CC1CCN(c2ccc(C(=O)NCc3cccs3)cn2)CC1	38.5	51.9*	2.9	6.5	-14.4
CC(=O)Nc1ccccc1/C=C/c1ccc2c(C)cc(C)c(O)c2n1	-5.4	13.1	-0.5	-12.5	109.2*
SMILES	HSF1 inhib	HSF1 activator	HIF act	T cruzi inh	Calb FLC
CCOC(=O)C1CCN(C(=O)c2ccc(C)c(S(=O)(=O)N3CCCC3)c2)CC1	1.7	-1.0	1.1	6.2	-5.0
C=CCOc1ccc(/C=C/C(=O)OCC(=O)NCC2CCCCC2)cc1	-68.3*	-75.7	0.1	-3.2	-7.8
COc1ccc(C(=O)NCc2nnc(SCC(=O)N3CCc4ccccc43)n2C2CCCCC2)cc1	14.8	29.7	0.0	25.2	-4.0
COc1ccc(C(=O)NCCN2CCOCC2)c(OC)c1OC	-4.2	-1.3	-0.8	3.3	70.2*
Cc1ccc(NC(=O)CCC(=O)N/N=C/c2ccc(O)cc2O)cc1	6.3	5.3	134.8*	1.7	3.9
COc1ccc(O)c(C(=O)c2cnc3c(c2)c(=O)[nH]c(=O)n3C)c1	3.7	3.2	0.5	-14.2	27.5
CC(C)/C=C1\CC/C(=C\c2cccnc2)C1=O	2.1	-2.2	0.1	56.5*	1.6
CCC(Sc1nnc(C)c(=O)[nH]1)C(=O)Nc1cccc2ccccc12 (stereo not drawn)	-1.4	6.8	0.6	-14.8	0.3
CCCn1c(SCC(=O)Nc2cccc(S(=O)(=O)N(C)C)c2)nc2ccccc2c1=O	-0.9	-0.8	0.6	9.4	-3.2
Cc1onc(-c2ccccc2)c1C(=O)OCC(=O)NC(=O)c1ccccc1	-3.4	13.7	-2.6	-6.9	12.5
O=C(CSc1cccs1)Nc1ccc(Cl)cc1	38.8	65.5*	4.9	-13.7	1.4
COCCN1C(=O)C(=O)/C(=C(/O)c2ccc(C)cc2)C1c1ccccn1 (stereo not drawn)	-1.2	26.3	-0.7	-14.9	-5.6
O=[N+]([O-])c1ccc(S(=O)(=O)Nc2ccc(-c3csc(-c4ccccc4)n3)cc2)cc1	5.5	19.3	0.6	65.6*	41.9
CCOC(=O)c1ccc(NC(=O)N2CCN(S(C)(=O)=O)CC2)cc1	-53.0*	-58.7	1.7	1.6	6.2
Brc1cc2c(cc1CSc1ncccn1)OCO2	9.1	15.9	-0.9	12.8	2.3
CCOC(=O)CNC(=O)CSc1ncnc2c1nnn2-c1ccc(F)cc1	71.0	95.5*	-0.6	-26.0	-1.7
COc1cc(NC(=O)c2ccc([N+](=O)[O-])cc2)c(OC)cc1NC(=O)CC(C)C	-1.7	-2.2	-0.4	6.7	7.9
CCOc1ccc(S(=O)(=O)NC(Cc2c[nH]c3ccccc23)C(=O)O)cc1 (stereo not drawn)	-5.2	-15.7	-1.0	-14.1	-6.0
O=C(NC12CC3CC(CC(C3)C1)C2)N1CCN(C(=O)C2CCCO2)CC1 (stereo not drawn)	-54.5*	-63.6	0.0	-10.9	-12.5
Cc1ccc2c(CN3CCN(Cc4ccccc4)CC3)cc(=O)oc2c1	-1.0	8.2	-9.8	58.5*	12.5
c1ccc(CNc2nc(-c3ccccc3)nc3ccccc23)cc1	12.2	25.6	2.0	25.9	1.8
O=C(NC(=S)Nc1ccc(F)cc1)c1ccc2c(c1)OCCO2	-67.9*	-73.2	-0.4	7.2	-10.1
Cc1c(/C=N\NC(=O)C2COc3ccccc3O2)c2ccccc2n1C (stereo not drawn)	-19.1	-17.7	-0.3	2.5	-5.6
CCCN1C=CC(=C/C=C(\C#N)C(=O)OCC)C=C1	5.9	16.4	2.0	3.8	7.9
CN(C)CC(CCC(CN(C)C)C(=O)c1ccccc1)C(=O)c1ccccc1 (stereo not drawn)	-69.2*	-62.6	-0.7	70.8*	?

Compound activity from PubChem.
